# Assay results gathered from unrelated publications.
# Protocols differ between the studies behind these lines.
# Target: Myosin-IIIa (MYO3A, Homo sapiens, UniProt Q8NEV4)
SMILES,observed,method,tested at,remaining binding [%]
C[C@@H](c1ccc(-n2cnc3c(N)ncnc32)cc1)N1CCc2nn(C)c(Cc3ccccc3)c2C1=O,binding,competition with immobilised ligand,0.1 µM,97
FC(F)(F)Oc1cccc(-c2cnc3ccc(-c4ccncc4)nn23)c1,cell-free assay,competition with immobilised ligand,5 µM,82
COc1cnc(Nc2cccc(S(N)(=O)=O)c2)nc1N1CCN(c2ccccc2)C(=O)C1,binding,competition with immobilised ligand,1 µM,100
CN(C)c1nccc(-c2cnc3ncccn23)n1,binding,,1 µM,90
O=C(NCCCN1CCOCC1)c1ccc(Nc2nccc(-c3cc4ccccc4s3)n2)cc1,binding,competition with immobilised ligand,1 µM,87
CCCCN(CCCC)C(=O)CN1C[C@@H](c2cc(OC)c3c(c2)OCO3)[C@H](C(=O)O)[C@H]1CC(C)(C)CCC,cell-free assay,competition with immobilised ligand,1 µM,100
O=C(NCCCN1CCOCC1)c1ccc(Nc2ncc(Cl)c(-c3ccc(Cl)s3)n2)cc1,binding,competition with immobilised ligand,1 µM,95
CCC(=N\O)/C(C)=C/c1ccc(F)cc1,cell-free assay,competition with immobilised ligand,1 µM,100
O=C(NCC1CCOCC1)c1n[nH]cc1NC(=O)c1c(F)cccc1F,binding,competition with immobilised ligand,1 µM,88
CN(c1nccc(-c2cnn3ncccc23)n1)C1CC1,binding,,1 µM,77
FC(F)(F)c1ccc2c(c1)nc(-c1cccnc1)n2C1CC1,cell-free assay,competition with immobilised ligand,1 µM,100
CNC(=O)[C@@H]1CC[C@@H](n2c(-c3ccc4cnccc4c3)nc3ccc(C(=O)NCc4cccc(C(N)=O)c4)cc32)C1,binding,competition with immobilised ligand,1 µM,100
c1cnn2ncc(-c3ccnc(N4CCC45COC5)n3)c2c1,binding,,1 µM,55
O=C(c1ccc(Nc2nccc(-c3cc4ccccc4s3)n2)cc1)N1CCC(N2CCCC2)CC1,binding,competition with immobilised ligand,1 µM,100
COc1ccnn2ncc(-c3ccnc(N(C)C)n3)c12,binding,,1 µM,96
O=C(O)c1cc(-c2ccc(C3CCNCC3)cc2)c2ccc(-c3ccc(C(F)(F)F)cc3)cc2c1,binding,competition with immobilised ligand,1 µM,100
CN(C)c1ncc(F)c(-c2cnn3ncccc23)n1,binding,,1 µM,100
C[C@@H]1CN(c2cc(-c3nn(C)c4ccc(OC5(C)CC5)cc34)ncn2)C[C@H](C)O1,cell-free assay,competition with immobilised ligand,1 µM,100
Nc1ncc2c(n1)-c1c([nH]c3ccc(C#CC4CC4)cc13)CCCC2,binding,competition with immobilised ligand,1 µM,91
CC1CCCN1c1nccc(-c2cnn3ncccc23)n1 (stereo not drawn),binding,,1 µM,100
O=C(NS(=O)(=O)c1ccc(NCC2CCOCC2)c([N+](=O)[O-])c1)c1ccc(N2CCN(Cc3ccc(C(F)(F)F)cc3-c3ccc(Cl)cc3)CC2)cc1Oc1cnc2[nH]ccc2c1,cell-free assay,competition with immobilised ligand,1 µM,85
